Assay results published in ChEMBL document CHEMBL2321715, “Design and synthesis of novel 2-methyl-4,5-substitutedbenzo[f]-3,3a,4,5-tetrahydro-pyrazolo[1,5-d][1,4]oxazepin-8(7H)-one derivatives as telomerase inhibitors” (Bioorg Med Chem Lett, 2013).
The source made the active and inactive calls. No cut-off for these calls is given here.

Experiments:
[1] = molecular target: Telomerase reverse transcriptase (Homo sapiens, UniProt O14746); experiment: Inhibition of telomerase activity in human MGC803 cells after 24 hrs by TRAP-PCR-ELISA assay
[2] = Downregulation of TERT expression in human MGC803 cells after 48 hrs by Western blot analysis; type: functional, cell-based; details: MGC-803
How it was run: (§1)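 MGC-803 cells exposed 48 h; lysed in RIPA buffer, protein measured by BCA, […] total protein run on SDS–PAGE and blotted to PVDF. Primary antibodies 1 h in TBS/Tween-20 (0.075%) with 3% Marvel: anti-TERT, anti-β-actin, anti-Cyclin D1, anti-phospho-AKT, anti-AKT, each 1:500. HRP secondaries, ECL detection. DMSO vehicle control; LY used as comparator.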

MGC-803 = experiment: Inhibition of PI3K-mediated Akt phosphorylation in human MGC803 cells after 48 hrs by Western blot analysis; type: cell-based
How it was run: as §1

[3] = Downregulation of cyclin D1 expression in human MGC803 cells after 48 hrs by Western blot analysis; type: functional, cell-based; details: MGC-803
How it was run: as §1

Sequence of Telomerase reverse transcriptase (O14746 whole entry): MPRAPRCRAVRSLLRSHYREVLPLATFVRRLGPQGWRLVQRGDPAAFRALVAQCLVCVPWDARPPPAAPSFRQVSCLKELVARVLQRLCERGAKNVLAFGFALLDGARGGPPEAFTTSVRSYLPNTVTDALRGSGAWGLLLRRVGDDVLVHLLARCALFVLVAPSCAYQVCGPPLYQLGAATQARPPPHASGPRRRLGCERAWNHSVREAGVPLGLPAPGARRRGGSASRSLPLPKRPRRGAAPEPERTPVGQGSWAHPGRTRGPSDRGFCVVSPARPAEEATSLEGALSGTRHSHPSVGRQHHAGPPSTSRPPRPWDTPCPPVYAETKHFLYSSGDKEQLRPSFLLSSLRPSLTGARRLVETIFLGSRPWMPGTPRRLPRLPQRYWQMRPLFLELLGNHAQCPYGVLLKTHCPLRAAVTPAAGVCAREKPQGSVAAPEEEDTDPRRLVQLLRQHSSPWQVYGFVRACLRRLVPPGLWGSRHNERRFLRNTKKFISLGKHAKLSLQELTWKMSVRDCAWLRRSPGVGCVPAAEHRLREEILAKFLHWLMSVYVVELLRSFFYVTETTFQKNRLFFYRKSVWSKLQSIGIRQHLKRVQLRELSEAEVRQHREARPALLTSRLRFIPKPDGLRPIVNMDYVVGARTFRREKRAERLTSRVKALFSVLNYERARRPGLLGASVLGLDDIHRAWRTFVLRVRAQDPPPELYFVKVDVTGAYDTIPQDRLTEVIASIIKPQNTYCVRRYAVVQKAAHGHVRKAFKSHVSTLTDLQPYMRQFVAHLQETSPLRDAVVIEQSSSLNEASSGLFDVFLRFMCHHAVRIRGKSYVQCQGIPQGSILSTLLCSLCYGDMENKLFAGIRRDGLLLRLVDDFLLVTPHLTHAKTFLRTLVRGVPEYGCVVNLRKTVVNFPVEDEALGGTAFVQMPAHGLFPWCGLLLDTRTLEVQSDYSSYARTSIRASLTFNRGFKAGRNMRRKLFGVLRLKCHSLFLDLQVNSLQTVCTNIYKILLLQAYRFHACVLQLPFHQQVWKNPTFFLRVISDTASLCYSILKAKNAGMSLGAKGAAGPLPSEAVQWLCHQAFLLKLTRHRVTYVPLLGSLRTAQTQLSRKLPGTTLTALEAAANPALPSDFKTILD

Compound | IC50 [1] [µM] | Activity [2] | inhibition (MGC-803) | Activity [3]
CC1=NN2C(=O)COc3ccc(C(F)(F)F)cc3C2C1 (centres undefined) | 3.14 | Active |  | 
CC1=NN2C(=O)COc3cc([N+](=O)[O-])ccc3C2C1 (centres undefined) | 6.6 |  |  | 
CC[n+]1c(-c2ccccc2)c2cc(N)ccc2c2ccc(N)cc21 [HOMIDIUM BROMIDE] | 2.39 |  |  | 
CC1=NN2C(=O)COc3c(Br)cc(Br)cc3C2C1 (centres undefined) | 0.78 | Active | Active | Active

Second part, led by results:

IC50 [1] [µM] | Compound | Activity [2] | inhibition (MGC-803) | Activity [3]
14.8 | CC1=NN2C(=O)COc3ccccc3C2C1 (centres undefined) |  |  | 
1.71 | CC1=NN2C(=O)COc3ccc(Cl)cc3C2C1 (centres undefined) | Active | Active | Active
2.11 | CC1=NN2C(=O)COc3c(F)cccc3C2C1 (centres undefined) | Active |  | 
21.9 | CC1=NN2C(=O)COc3cc(C)ccc3C2C1 (centres undefined) | Active |  | 
10.8 | COc1cccc2c1OCC(=O)N1N=C(C)CC21 (centres undefined) | Active |  | 
